Laboratory results: ChEMBL document CHEMBL5058577, “EUbOPEN Chemogenomics Library 2 (Multiplex)” (2022)

Test system: Fibroblast
Assay: Multiplex assay against human fibroblast
Format: toxicity, cell-based
How it was run: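 Cells were classed with CellPathfinder machine-learning gating, first as Hoechst high-intensity objects or normal cells, then (normal cells) as healthy, pyknosed or fragmented nuclei, and finally (pyknosed cells) as mitotic or apoptotic. Staining of live cells at seeding used Hoechst33342, BioTracker Green Microtubule Cytoskeleton Dye, MitoTracker Red and Annexin V Alexa Fluor 680, with imaging on a CQ1 microscope at 37°C and 5% CO2 after compound addition. Tubulin, mitochondrial-mass and membrane-permeability phenotypes are per cents of healthy-nucleus cells.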

[1] = 12 h, 1 µM, compound concentration 1 uM, replicate 1
[2] = 12 h, 1 µM, compound concentration 1 uM, replicate 2
[3] = 12 h, 10 µM, compound concentration 10 uM, replicate 1
[4] = 12 h, 10 µM, compound concentration 10 uM, replicate 2
[5] = 24 h, 1 µM, compound concentration 1 uM, replicate 1
[6] = 24 h, 1 µM, compound concentration 1 uM, replicate 2
[7] = 24 h, 10 µM, compound concentration 10 uM, replicate 1
[8] = 24 h, 10 µM, compound concentration 10 uM, replicate 2
[9] = 48 h, 1 µM, compound concentration 1 uM, replicate 1
[10] = 48 h, 1 µM, compound concentration 1 uM, replicate 2
[11] = 48 h, 10 µM, compound concentration 10 uM, replicate 1
[12] = 48 h, 10 µM, compound concentration 10 uM, replicate 2

SMILES: O=S(=O)(c1ccccc1)c1cnc2c(N3CCNCC3)cccc2c1 [INTEPIRDINE]
- Population Apoptotic (%) [1]: 50%
- Population Fragmented Nuclei (%) [1]: 23%
- Population Healthy Nuclei (%) [1]: 67%
- Population Hoechst High Intensity Objects (%) [1]: 3%
- Population Membrane Permeable-Phenotype (%) [1]: 0%
- Population Mitochondria Different-Phenotype (%) [1]: 2%
- Population Mitotic Cells (%) [1]: 50%
- Population Normal (%) [1]: 96%
- Population Pyknosed Nuclei (%) [1]: 9%
- Population Tubulin-Different-Phenotype (%) [1]: 26%
- Total Cell Count [1]: 212
- Population Apoptotic (%) [2]: 34%
- Population Fragmented Nuclei (%) [2]: 28%
- Population Healthy Nuclei (%) [2]: 47%
- Population Hoechst High Intensity Objects (%) [2]: 4%
- Population Membrane Permeable-Phenotype (%) [2]: 7%
- Population Mitochondria Different-Phenotype (%) [2]: 7%
- Population Mitotic Cells (%) [2]: 65%
- Population Normal (%) [2]: 95%
- Population Pyknosed Nuclei (%) [2]: 24%
- Population Tubulin-Different-Phenotype (%) [2]: 61%
- Total Cell Count [2]: 148
- Population Apoptotic (%) [3]: 75%
- Population Fragmented Nuclei (%) [3]: 22%
- Population Healthy Nuclei (%) [3]: 62%
- Population Hoechst High Intensity Objects (%) [3]: 1%
- Population Membrane Permeable-Phenotype (%) [3]: 1%
- Population Mitochondria Different-Phenotype (%) [3]: 8%
- Population Mitotic Cells (%) [3]: 25%
- Population Normal (%) [3]: 98%
- Population Pyknosed Nuclei (%) [3]: 14%
- Population Tubulin-Different-Phenotype (%) [3]: 44%
- Total Cell Count [3]: 138
- Population Apoptotic (%) [4]: 61%
- Population Fragmented Nuclei (%) [4]: 43%
- Population Healthy Nuclei (%) [4]: 40%
- Population Hoechst High Intensity Objects (%) [4]: 6%
- Population Membrane Permeable-Phenotype (%) [4]: 5%
- Population Mitochondria Different-Phenotype (%) [4]: 13%
- Population Mitotic Cells (%) [4]: 38%
- Population Normal (%) [4]: 93%
- Population Pyknosed Nuclei (%) [4]: 16%
- Population Tubulin-Different-Phenotype (%) [4]: 68%
- Total Cell Count [4]: 136
- Population Apoptotic (%) [5]: 54%
- Population Fragmented Nuclei (%) [5]: 16%
- Population Healthy Nuclei (%) [5]: 72%
- Population Hoechst High Intensity Objects (%) [5]: 5%
- Population Membrane Permeable-Phenotype (%) [5]: 2%
- Population Mitochondria Different-Phenotype (%) [5]: 4%
- Population Mitotic Cells (%) [5]: 45%
- Population Normal (%) [5]: 94%
- Population Pyknosed Nuclei (%) [5]: 10%
- Population Tubulin-Different-Phenotype (%) [5]: 28%
- Total Cell Count [5]: 212
- Population Apoptotic (%) [6]: 41%
- Population Fragmented Nuclei (%) [6]: 32%
- Population Healthy Nuclei (%) [6]: 44%
- Population Hoechst High Intensity Objects (%) [6]: 0%
- Population Membrane Permeable-Phenotype (%) [6]: 1%
- Population Mitotic Cells (%) [6]: 58%
- Population Normal (%) [6]: 99%
- Population Pyknosed Nuclei (%) [6]: 24%
- Population Tubulin-Different-Phenotype (%) [6]: 59%
- Total Cell Count [6]: 151
- Population Apoptotic (%) [7]: 40%
- Population Fragmented Nuclei (%) [7]: 28%
- Population Healthy Nuclei (%) [7]: 65%
- Population Hoechst High Intensity Objects (%) [7]: 1%
- Population Membrane Permeable-Phenotype (%) [7]: 0%
- Population Mitochondria Different-Phenotype (%) [7]: 7%
- Population Mitotic Cells (%) [7]: 60%
- Population Normal (%) [7]: 98%
- Population Pyknosed Nuclei (%) [7]: 6%
- Population Tubulin-Different-Phenotype (%) [7]: 50%
- Total Cell Count [7]: 152
- Population Apoptotic (%) [8]: 91%
- Population Fragmented Nuclei (%) [8]: 39%
- Population Healthy Nuclei (%) [8]: 50%
- Population Hoechst High Intensity Objects (%) [8]: 4%
- Population Membrane Permeable-Phenotype (%) [8]: 3%
- Population Mitochondria Different-Phenotype (%) [8]: 15%
- Population Mitotic Cells (%) [8]: 8%
- Population Normal (%) [8]: 95%
- Population Pyknosed Nuclei (%) [8]: 10%
- Population Tubulin-Different-Phenotype (%) [8]: 67%
- Total Cell Count [8]: 123
- Population Apoptotic (%) [9]: 66%
- Population Fragmented Nuclei (%) [9]: 22%
- Population Healthy Nuclei (%) [9]: 69%
- Population Hoechst High Intensity Objects (%) [9]: 5%
- Population Membrane Permeable-Phenotype (%) [9]: 0%
- Population Mitochondria Different-Phenotype (%) [9]: 2%
- Population Mitotic Cells (%) [9]: 33%
- Population Normal (%) [9]: 94%
- Population Pyknosed Nuclei (%) [9]: 7%
- Population Tubulin-Different-Phenotype (%) [9]: 34%
- Total Cell Count [9]: 213
- Population Apoptotic (%) [10]: 52%
- Population Fragmented Nuclei (%) [10]: 39%
- Population Healthy Nuclei (%) [10]: 45%
- Population Hoechst High Intensity Objects (%) [10]: 3%
- Population Membrane Permeable-Phenotype (%) [10]: 1%
- Population Mitotic Cells (%) [10]: 48%
- Population Normal (%) [10]: 96%
- Population Pyknosed Nuclei (%) [10]: 15%
- Population Tubulin-Different-Phenotype (%) [10]: 54%
- Total Cell Count [10]: 170
- Population Apoptotic (%) [11]: 63%
- Population Fragmented Nuclei (%) [11]: 23%
- Population Healthy Nuclei (%) [11]: 67%
- Population Hoechst High Intensity Objects (%) [11]: 3%
- Population Membrane Permeable-Phenotype (%) [11]: 1%
- Population Mitochondria Different-Phenotype (%) [11]: 15%
- Population Mitotic Cells (%) [11]: 36%
- Population Normal (%) [11]: 96%
- Population Pyknosed Nuclei (%) [11]: 8%
- Population Tubulin-Different-Phenotype (%) [11]: 47%
- Total Cell Count [11]: 139
- Population Apoptotic (%) [12]: 40%
- Population Fragmented Nuclei (%) [12]: 48%
- Population Healthy Nuclei (%) [12]: 38%
- Population Hoechst High Intensity Objects (%) [12]: 6%
- Population Membrane Permeable-Phenotype (%) [12]: 6%
- Population Mitochondria Different-Phenotype (%) [12]: 6%
- Population Mitotic Cells (%) [12]: 60%
- Population Normal (%) [12]: 93%
- Population Pyknosed Nuclei (%) [12]: 12%
- Population Tubulin-Different-Phenotype (%) [12]: 57%
- Total Cell Count [12]: 125
